Active and inactive are the calls of the source. The rule behind the calls is not given here.
Legend:
Type in all cases: cell-based
Progesterone receptor = target: T1, Progesterone receptor (Homo sapiens, UniProt P06401); experiment: Antagonist activity at human progesterone receptor expressed in CHO-K1 cells harboring firefly luciferase gene after 20 hrs by One-Glo luciferase reporter gene assay
T1 sequence (P06401 whole entry): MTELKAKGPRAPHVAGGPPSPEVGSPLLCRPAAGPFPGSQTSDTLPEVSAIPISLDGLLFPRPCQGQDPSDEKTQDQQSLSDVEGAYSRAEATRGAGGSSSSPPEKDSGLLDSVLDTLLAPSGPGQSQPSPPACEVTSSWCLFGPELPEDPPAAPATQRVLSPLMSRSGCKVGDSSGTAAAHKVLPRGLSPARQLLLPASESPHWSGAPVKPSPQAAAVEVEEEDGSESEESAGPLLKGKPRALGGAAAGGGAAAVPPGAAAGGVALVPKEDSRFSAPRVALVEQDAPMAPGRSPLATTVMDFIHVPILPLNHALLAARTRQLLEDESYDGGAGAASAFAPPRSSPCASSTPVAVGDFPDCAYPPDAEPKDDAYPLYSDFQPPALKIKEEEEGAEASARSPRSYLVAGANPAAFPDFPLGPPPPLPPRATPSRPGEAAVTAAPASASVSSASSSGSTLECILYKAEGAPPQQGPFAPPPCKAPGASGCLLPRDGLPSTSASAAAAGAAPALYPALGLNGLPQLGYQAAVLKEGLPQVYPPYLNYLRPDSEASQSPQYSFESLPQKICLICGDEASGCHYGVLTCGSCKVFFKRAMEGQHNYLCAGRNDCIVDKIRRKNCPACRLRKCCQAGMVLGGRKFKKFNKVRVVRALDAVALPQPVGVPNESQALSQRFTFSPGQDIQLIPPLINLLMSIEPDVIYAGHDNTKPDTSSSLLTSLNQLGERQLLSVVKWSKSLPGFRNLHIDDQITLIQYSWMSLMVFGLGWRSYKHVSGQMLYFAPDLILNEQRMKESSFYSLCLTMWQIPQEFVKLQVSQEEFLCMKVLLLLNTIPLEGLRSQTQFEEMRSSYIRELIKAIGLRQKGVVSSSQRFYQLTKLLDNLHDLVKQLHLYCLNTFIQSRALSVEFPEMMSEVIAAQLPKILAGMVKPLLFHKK
Procedure, shortened: (§1)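 Cell-based luciferase reporter assays for GR, AR and PR, run in agonist and antagonist modes. Potency and Emax are averages of at least two determinations, reported with SD.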

Androgen receptor [1] = target: T2, Androgen receptor (Homo sapiens, UniProt P10275); experiment: Antagonist activity at human androgen receptor in human LNCAP cells harboring firefly luciferase gene after 20 hrs by One-Glo luciferase reporter gene assay; procedure, shortened: as §1
T2 sequence (P10275 whole entry): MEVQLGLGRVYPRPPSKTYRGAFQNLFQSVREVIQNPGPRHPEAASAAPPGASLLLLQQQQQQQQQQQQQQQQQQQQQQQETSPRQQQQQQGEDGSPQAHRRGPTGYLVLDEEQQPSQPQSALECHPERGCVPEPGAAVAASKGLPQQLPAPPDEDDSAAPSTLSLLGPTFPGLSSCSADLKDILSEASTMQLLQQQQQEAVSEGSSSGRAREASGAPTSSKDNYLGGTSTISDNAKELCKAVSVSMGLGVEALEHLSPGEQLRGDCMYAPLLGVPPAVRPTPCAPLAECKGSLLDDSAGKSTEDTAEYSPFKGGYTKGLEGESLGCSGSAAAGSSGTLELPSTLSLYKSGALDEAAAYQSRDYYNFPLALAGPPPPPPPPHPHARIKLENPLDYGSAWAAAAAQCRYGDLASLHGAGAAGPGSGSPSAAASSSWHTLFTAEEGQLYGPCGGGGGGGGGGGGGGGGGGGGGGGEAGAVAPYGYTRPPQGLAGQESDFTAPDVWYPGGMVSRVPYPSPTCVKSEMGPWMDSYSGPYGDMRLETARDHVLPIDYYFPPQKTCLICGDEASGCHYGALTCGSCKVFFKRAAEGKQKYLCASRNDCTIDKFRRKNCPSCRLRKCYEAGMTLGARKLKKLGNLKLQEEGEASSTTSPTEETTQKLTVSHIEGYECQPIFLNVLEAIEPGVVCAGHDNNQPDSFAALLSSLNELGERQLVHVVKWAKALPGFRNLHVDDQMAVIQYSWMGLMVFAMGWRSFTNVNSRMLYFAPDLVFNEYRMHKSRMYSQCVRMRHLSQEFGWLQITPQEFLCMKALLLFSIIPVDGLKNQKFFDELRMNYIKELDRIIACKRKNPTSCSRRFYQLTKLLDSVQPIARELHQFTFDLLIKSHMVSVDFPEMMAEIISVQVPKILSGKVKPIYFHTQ

Androgen receptor [2] = target: T2, Androgen receptor; experiment: Agonist activity at human androgen receptor in human LNCAP cells harboring firefly luciferase gene after 20 hrs by One-Glo luciferase reporter gene assay
Glucocorticoid receptor = target: T3, Glucocorticoid receptor (Homo sapiens, UniProt P04150); experiment: Antagonist activity at human glucocorticoid receptor expressed in CHO-K1 cells harboring firefly luciferase gene after 20 hrs by One-Glo luciferase reporter gene assay
T3 sequence (P04150 whole entry): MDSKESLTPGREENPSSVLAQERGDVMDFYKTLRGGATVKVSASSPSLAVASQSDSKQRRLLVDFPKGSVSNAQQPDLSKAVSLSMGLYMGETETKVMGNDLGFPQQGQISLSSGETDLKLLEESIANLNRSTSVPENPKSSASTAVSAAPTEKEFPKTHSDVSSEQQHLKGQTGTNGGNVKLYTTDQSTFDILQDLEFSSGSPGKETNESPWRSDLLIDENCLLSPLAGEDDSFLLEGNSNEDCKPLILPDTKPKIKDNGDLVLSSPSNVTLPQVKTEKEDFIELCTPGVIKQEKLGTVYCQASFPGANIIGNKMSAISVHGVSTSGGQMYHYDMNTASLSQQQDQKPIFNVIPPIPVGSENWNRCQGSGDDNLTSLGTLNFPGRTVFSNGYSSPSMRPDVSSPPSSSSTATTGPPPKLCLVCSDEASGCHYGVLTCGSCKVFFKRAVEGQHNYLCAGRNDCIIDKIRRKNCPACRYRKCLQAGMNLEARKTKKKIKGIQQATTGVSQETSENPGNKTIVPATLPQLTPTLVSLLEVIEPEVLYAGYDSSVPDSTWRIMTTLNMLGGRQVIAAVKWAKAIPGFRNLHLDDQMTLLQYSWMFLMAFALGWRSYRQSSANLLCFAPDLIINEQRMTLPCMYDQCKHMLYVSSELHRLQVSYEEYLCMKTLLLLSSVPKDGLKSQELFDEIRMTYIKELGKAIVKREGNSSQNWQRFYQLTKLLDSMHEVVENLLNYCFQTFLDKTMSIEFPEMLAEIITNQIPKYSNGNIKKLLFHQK

[3] = target: T4, Progesterone receptor (Homo sapiens) (UniProt P06401); experiment: Agonist activity at human progesterone receptor expressed in CHO-K1 cells harboring firefly luciferase gene after 20 hrs by One-Glo luciferase reporter gene assay; procedure, shortened: as §1
T4 sequence (whole entry): T1 sequence (P06401 whole entry)

Androgen receptor [4] = target: T2, Androgen receptor; experiment: Agonist activity at human androgen receptor in human LNCAP cells harboring firefly luciferase gene after 20 hrs by One-Glo luciferase reporter gene assay relative to mifepristone; procedure, shortened: as §1
Homo sapiens = species on record: Homo sapiens; experiment: Selectivity ratio, ratio of IC50 for human androgen receptor in human LNCAP cells to IC50 for human glucocorticoid receptor expressed in CHO-K1 cells harboring firefly luciferase gene
[5] = target: T5, Glucocorticoid receptor (Homo sapiens) (UniProt P04150); experiment: Antagonist activity at human glucocorticoid receptor expressed in CHO-K1 cells harboring firefly luciferase gene assessed as inhibition of glucocorticoid receptor activity at 0.01 to 10000 nM after 20 hrs by One-Glo luciferase reporter gene assay relative to mifepristone; set-up: scale not given: the % may be the effect or the level left; procedure, shortened: as §1
T5 sequence (whole entry): T3 sequence (P04150 whole entry)

Structure (SMILES)	IC50 (Progesterone receptor) [nM]	IC50 (Androgen receptor [1]) [nM]	EC50 (Androgen receptor [2]) [nM]	IC50 (Glucocorticoid receptor) [nM]	agonist activity [3]	Emax at 20 h (Androgen receptor [4]) [%]	Ratio (Homo sapiens)	Activity [5] [%]
CCN(CC)c1ccc([C@H]2C[C@@]3(C)[C@@H](CC[C@@]3(O)C#CC(C)(C)C)[C@@H]3CCC4=CC(=O)CC[C@@H]4[C@H]32)cc1	6	263	> 2500	13.9	inactive	9.4	10 to 30	–
CC#C[C@]1(O)CC[C@H]2[C@@H]3CCC4=CC(=O)CC[C@]4(C)[C@H]3[C@@H](c3ccc(N(C)CCOC)cc3)C[C@@]21C	1640	1300	> 2500	52.1	inactive	20	–	–
CC#C[C@]1(O)CC[C@H]2[C@@H]3CCC4=CC(=O)CC[C@]4(C)[C@H]3[C@@H](c3ccc(OC)cc3)C[C@@]21C	1690	561	> 2500	58.3	inactive	14.1	–	–
CCC(C)(C)C#C[C@]1(O)CC[C@H]2[C@@H]3CCC4=CC(=O)CC[C@@H]4[C@H]3[C@@H](c3ccc(N(C)C)cc3)C[C@@]21C	21.1	175	> 2500	12.7	inactive	7.3	10 to 30	–
CC(C)C#C[C@]1(O)CC[C@H]2[C@@H]3CCC4=CC(=O)CC[C@]4(C)[C@H]3[C@@H](c3ccc(N(C)C)cc3)C[C@@]21C	2080	> 5000	> 2500	62	inactive	8.3	–	–
CN(C)c1ccc([C@H]2C[C@@]3(C)[C@@H](CC[C@@]3(O)C#CC(C)(C)C)[C@@H]3CCC4=CC(=O)CC[C@@H]4[C@H]32)cc1	3.4	165	–	–	inactive	–	10 to 30	100
CN1CCN(c2ccc([C@H]3C[C@@]4(C)[C@@H](CC[C@@]4(O)C#CC(C)(C)C)[C@@H]4CCC5=CC(=O)CC[C@@H]5[C@H]43)cc2)CC1	25.4	1010	> 2500	35.8	inactive	7.9	10 to 30	–
CC#C[C@]1(O)CC[C@H]2[C@@H]3CCC4=CC(=O)CC[C@]4(C)[C@H]3[C@@H](c3ccc(-n4cccc4)cc3)C[C@@]21C	523	354	> 2500	52.2	inactive	16.5	–	–
CC#C[C@]1(O)CC[C@H]2[C@@H]3CCC4=CC(=O)CC[C@]4(C)[C@H]3[C@@H](c3ccc(N(C)C(C)C)cc3)C[C@@]21C	527	2250	1140	20.6	inactive	55.9	–	–
COCC#C[C@]1(O)CC[C@H]2[C@@H]3CCC4=CC(=O)CC[C@]4(C)[C@H]3[C@@H](c3ccc(N(C)C)cc3)C[C@@]21C	4240	> 5000	> 2500	116	inactive	17.5	–	–
CN(C)c1ccc([C@H]2C[C@@]3(C)[C@@H](CC[C@@]3(O)C#CC(F)(F)F)[C@@H]3CCC4=CC(=O)CC[C@]4(C)[C@H]32)cc1	910	642	> 2500	47.2	inactive	7.3	–	–
CC(C)(C)C#C[C@]1(O)CC[C@H]2[C@@H]3CCC4=CC(=O)CC[C@@H]4[C@H]3[C@@H](c3ccc(N4CCOCC4)cc3)C[C@@]21C	4.8	208	> 2500	10.3	inactive	5.1	10 to 30	100
CCC#C[C@]1(O)CC[C@H]2[C@@H]3CCC4=CC(=O)CC[C@]4(C)[C@H]3[C@@H](c3ccc(N(C)C)cc3)C[C@@]21C	1550	2960	> 2500	73.7	inactive	13.2	–	–
CC#C[C@]1(O)CC[C@H]2[C@@H]3CCC4=CC(=O)CC[C@]4(C)[C@H]3[C@@H](OCc3ccc(Cl)cc3)C[C@@]21C	8.2	85	1890	17.6	inactive	47.8	–	–
CC#C[C@]1(O)CC[C@H]2[C@@H]3CCC4=CC(=O)CC[C@]4(C)[C@H]3[C@@H](c3ccc(N4CCCC4)cc3)C[C@@]21C	4070	3150	> 2500	57.9	inactive	10.6	–	–
